Assay results: ChEMBL document CHEMBL1151304, “Preparation and cytotoxic effect of ceanothic acid derivatives” (J Nat Prod, 1998)
In brackets after ≈: the same amount, converted by molar mass.

What was measured:
HeLa [1] = assay: Cytotoxicity against human HeLa cells assessed as cell survival after 48 hrs by MTT assay relative to control; format: functional; parameters: concentration or dose not given beside the values
In short: (§1)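 FS-5 foreskin fibroblasts and HeLa cervical carcinoma cells were grown in DMEM with 10% heat-inactivated FCS, antibiotics and glutamine at 37 °C under 5% CO₂. They were seeded at 2 × 10⁴ cells/well and held 24 h, then exposed for 48 h to compound in medium with 2% FCS. MTT (5 mg/mL stock in PBS) went on for 4 h, then SDS/DMF lysis overnight, and A570 was read.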

[2] = Cytotoxicity against human FS5 cells assessed as cell survival after 48 hrs by MTT assay relative to control; format: cell-based; parameters: concentration or dose not given beside the values; details: read-out: Survival; in short: as §1
OVCAR-3 [3] = assay: Cytotoxicity against human OVCAR-3 cells assessed as cell survival after 48 hrs by MTT assay relative to control; format: functional; parameters: concentration or dose not given beside the values
In short: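 OVCAR-3 (human ovarian adenocarcinoma) cells were kept in RPMI 1640 with 10% heat-inactivated FCS, streptomycin, penicillin and 2 mM glutamine at 37 °C under 5% CO₂. They were seeded at 2 × 10⁴ cells/well and grown 24 h. The medium was then swapped for one holding compound and 2% FCS for 48 h. MTT (5 mg/mL stock in PBS) went on for 4 h in serum-free medium, then SDS/DMF lysis overnight, and absorbance was read at 570 nm.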

[4] = Cytotoxicity against human FS5 cells after 48 hrs by MTT assay; format: cell-based; details: FS5, 48 h
In short: (§2)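 FS-5 foreskin fibroblasts and HeLa cervical carcinoma cells grown in DMEM with 10% heat-inactivated FCS, penicillin, streptomycin, glutamine (37 °C, 5% CO2). Seeded at 2 × 10⁴ cells/well and left 24 h, then exposed 48 h to compounds in medium with 2% FCS. Washed, MTT added for 4 h at 37 °C, lysed overnight in SDS/DMF, A570 read.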

HeLa [5] = assay: Cytotoxicity against human HeLa cells after 48 hrs by MTT assay; format: functional, cell-based; in short: as §2
OVCAR-3 [6] = assay: Cytotoxicity against human OVCAR-3 cells after 48 hrs by MTT assay; format: functional, cell-based; details: OVCAR-3, 48 h
In short: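 OVCAR-3 ovarian adenocarcinoma cells kept in RPMI 1640 with 10% heat-inactivated FCS, 100 µg/mL streptomycin, 100 IU/mL penicillin, 2 mM glutamine at 37 °C, 5% CO2. Plated at 2 × 10⁴ cells/well and cultured 24 h, then treated 48 h in 2% FCS medium. After washing, MTT incubation 4 h, overnight lysis in 20% SDS/50% DMF, absorbance at 570 nm.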

HeLa [7] = assay: Cytotoxicity against human HeLa cells assessed as cell survival at 10 ug/ml after 48 hrs by MTT assay relative to control; format: functional; details: read-out: Survival
OVCAR-3 [8] = assay: Cytotoxicity against human OVCAR-3 cells assessed as cell survival at 10 ug/ml after 48 hrs by MTT assay relative to control; format: functional; details: OVCAR-3, 48 h, read-out: Survival
[9] = Cytotoxicity against human FS5 cells assessed as cell survival at 10 ug/ml after 48 hrs by MTT assay relative to control; format: cell-based; details: read-out: Survival

SMILES	Survival (HeLa [1]) [%]	viability at 48 h [2] [%]	Survival (OVCAR-3 [3]) [%]	IC50 [4] [µg/mL]	IC50 (HeLa [5]) [µg/mL]	IC50 (OVCAR-3 [6]) [µg/mL]	viability at 10 µg/mL (HeLa [7]) [%]	viability at 10 µg/mL (OVCAR-3 [8]) [%]	viability at 48 h, 10 ug/ml [9] [%]
C=C(C)[C@@H]1CC[C@]2(C(=O)O)CC[C@]3(C)[C@H](CC[C@@H]4[C@@]5(C)[C@@H](CO)[C@H](O)C(C)(C)[C@@H]5CC[C@]43C)[C@@H]12	22	43	25						
C=C(C)[C@@H]1CC[C@]2(C(=O)O)CC[C@]3(C)[C@H](CC[C@@H]4[C@@]5(C)C=CC(C)(C)[C@@H]5CC[C@]43C)[C@@H]12	17	33	0	22.7 (≈ 53.5 µM)	7.1 (≈ 16.7 µM)	3.5 (≈ 8.24 µM)			
C=C(C)[C@@H]1CC[C@]2(C(=O)O)CC[C@]3(C)[C@H](CC[C@@H]4[C@@]5(C)C[C@H](O)C(C)(C)[C@@H]5CC[C@]43C)[C@@H]12	18	67	0	29.6 (≈ 66.9 µM)	9.1 (≈ 20.6 µM)	4.7 (≈ 10.6 µM)			
COc1cccc2c1C(=O)c1c(O)c3c(c(O)c1C2=O)C[C@@](O)(C(=O)CO)C[C@@H]3O[C@H]1C[C@H](N)[C@H](O)[C@H](C)O1 [DOXORUBICIN]							19	21	56
C=C(C)[C@@H]1CC[C@]2(C(=O)O)CC[C@]3(C)[C@H](CC[C@@H]4[C@@]5(C)CCC(C)(C)[C@@H]5CC[C@]43C)[C@@H]12	48	85	55						
C=C(C)[C@@H]1CC[C@]2(C(=O)O)CC[C@]3(C)[C@H](CC[C@@H]4[C@@]5(C)CC(=O)C(C)(C)[C@@H]5CC[C@]43C)[C@@H]12	4	16	0	11.3 (≈ 25.6 µM)	6.6 (≈ 15 µM)	2.8 (≈ 6.35 µM)			
C=C(C)[C@@H]1CC[C@]2(C(=O)O)CC[C@]3(C)[C@H](CC[C@@H]4[C@@]5(C)[C@@H](C(=O)O)[C@H](O)C(C)(C)[C@@H]5CC[C@]43C)[C@@H]12 [CEANOTHIC ACID]	65	81	68						
C=C(C)[C@@H]1CC[C@]2(C(=O)O)CC[C@]3(C)[C@H](CC[C@@H]4[C@@]5(C)C(C(=O)O)=CC(C)(C)[C@@H]5CC[C@]43C)[C@@H]12	50	87	51						
C=C(C)[C@@H]1CC[C@]2(C(=O)O)CC[C@]3(C)[C@H](CC[C@@H]4[C@@]5(C)CC[C@H](O)C(C)(C)[C@@H]5CC[C@]43C)[C@@H]12 [BETULINIC ACID]	25	39	0	20.7 (≈ 45.3 µM)	0.8 (≈ 1.75 µM)	0.9 (≈ 1.97 µM)			
